Assays:
[1] = melting temperature; fluorescence melt of hairpins on a sequencing array, two-state fit, raised by 9.35 °C to match UV melts; conditions: sodium 0.088 M
Method in brief: (§1)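 On a sequenced MiSeq flow cell, library hairpins with annealed Cy3 and quencher oligos were imaged for Cy3 fluorescence in 2.5 °C steps up to 60 °C, in 50 mM Na-HEPES pH 8.0, 25 mM NaCl. Normalisation used pre-quench Cy3 and control constructs. Bootstrapped two-state fits gave melting temperature and folding enthalpy, combined by inverse variance across four replicates and with fitted temperatures raised by 9.35 °C to match UV melts.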

[2] = folding enthalpy; higher = less favourable; fluorescence melt of hairpins on a sequencing array, two-state fit; conditions: sodium 0.088 M
Method in brief: as §1

| Sequence | Tm [1] [°C] | folding enthalpy [2] [kcal/mol] |
| --- | --- | --- |
| GGATTAACGAAAGTTTCC (((..(((....)))))) | 28.2 | -19.4 |
| GGATTACGAAAGTATCC (((.(((....)))))) | 42.3 | -22.2 |
| GGATTAGGAAACCAATCC (((((.(....).))))) | 34.4 | -34 |
| GGATTAGGAAACTAATCC (((((((....))))))) | 55 | -40.5 |
| GGATTCACGAAAGTGTCC (((..(((....)))))) | 29.8 | -12.5 |
| GGATTCCGAAAGGATCC (((.(((....)))))) | 49.6 | -29.1 |
| GGATTCGAAAGAAAATCC ((((((....)))..))) | 29.9 | -21.4 |
| GGATTCGGAAACGGATTC (.((.((....)).)).) | 32.3 | -16.7 |
| GGATTGCGAAAGCAGTCC (((.(((....))).))) | 60.2 | -38.5 |
| GGATTGGGAAACCAATTC (.(((((....))))).) | 44.2 | -28 |
| GGATTGGGAAACTAATCC (((((.(....).))))) | 43.5 | -33.9 |
| GGATTGGGAAACTAGTCC (((.(.(....).).))) | 27.3 | -23.6 |
| GGATTGGGAAACTGATCC ((((..(....)..)))) | 34.4 | -28.1 |
| GGATTTCGAAAGAAGTCC (((.(((....))).))) | 49.3 | -36.2 |
| GGCAAAGGAAACTTCGCC (((.(((....))).))) | 41 | -29.7 |
| GGCAAATCGAAAGATGCC (((..(((....)))))) | 47.6 | -29.8 |
| GGCAACCGAAAGGTCGCC (((.(((....))).))) | 58.9 | -37.3 |
| GGCAACGAAAGTTAGGCC ((((((....)))..))) | 46.2 | -28.3 |
| GGCAACGAAAGTTGGGCC ((((((....)))..))) | 44.6 | -16.9 |
| GGCAACGAAAGTTTGGCC ((((((....)))..))) | 46.4 | -27.3 |
| GGCAACGAAAGTTTTGCC ((((((....)))..))) | 44.9 | -26 |
| GGCAAGAAATTGCC (((((....))))) | 53 | -33.2 |
| GGCAAGCGAAAGCTCGCC (((.(((....))).))) | 59.7 | -22.9 |

| Sequence | Tm [1] [°C] | folding enthalpy [2] [kcal/mol] |
| --- | --- | --- |
| GGCAAGGAAACTTGCC ((((((....)))))) | 64.7 | -37 |
| GGCAAGGGAAACCTCGCC (((.(((....))).))) | 47.1 | -32 |
| GGCAAGGGAAACCTTACC ((.((((....)))).)) | 37.4 | -29.2 |
| GGCAAGGGAAACCTTGCC (((((((....))))))) | 67.8 | -33.1 |
| GGCAATACGAAAGTAGCC (((..(((....)))))) | 44.4 | -17.9 |
| GGCACACGAAAGTGGCC (((.(((....)))))) | 62.2 | -23.2 |
| GGCACAGGAAACCGTGCC (((((.(....).))))) | 56.8 | -43.9 |
| GGCACCACGAAAGTGGCC (((..(((....)))))) | 38.1 | -11.6 |
| GGCACCCCGAAAGGGGCC (((..(((....)))))) | 53.1 | -12.9 |
| GGCACCCGAAAGGGGCC (((.(((....)))))) | 67.1 | -20.9 |
| GGCACCGAAAGGTACGCC ((((((....)))..))) | 51.4 | -27.3 |
| GGCACCGAAAGGTATGCC ((((((....)))..))) | 51.6 | -25.1 |
| GGCACCGAAAGGTCAGCC ((((((....)))..))) | 49.2 | -24.2 |
| GGCACCGGAAACGACGCC (((..((....))..))) | 42 | -29.9 |
| GGCACGGGAAACCGTACC ((.((((....)))).)) | 48.4 | -34.4 |
| GGCACTCGAAAGAGAGCC (((.(((....))).))) | 59 | -46.2 |
| GGCACTGGAAACAATGCC ((((.((....)).)))) | 42.7 | -29.6 |
| GGCACTGGAAACAGTACC ((.((((....)))).)) | 43 | -33 |
| GGCAGAACGAAAGTTGCC (((..(((....)))))) | 50.9 | -27.2 |
| GGCAGAGGAAACCCTGCC (((((.(....).))))) | 53.3 | -37.8 |
| GGCAGAGGAAACTCTACC ((.((((....)))).)) | 38.3 | -23.8 |
| GGCAGCCGAAAGGCCGCC (((.(((....))).))) | 66.9 | -22.3 |
| GGCAGCGAAAGCTACGCC ((((((....)))..))) | 53.5 | -20.5 |

| Sequence | Tm [1] [°C] | folding enthalpy [2] [kcal/mol] |
| --- | --- | --- |
| GGCAGCGAAAGCTGCGCC ((((((....)))..))) | 65.7 | -6.68 |
| GGCAGCGAAAGCTTGCC ((((((....))).))) | 63.1 | -27.1 |
| GGCAGCGAAAGCTTGGCC ((((((....)))..))) | 52.7 | -23.7 |
| GGCAGCGGAAACGTTGCC ((((.((....)).)))) | 61.2 | -40.4 |
| GGCAGGACGAAAGTCGCC (((..(((....)))))) | 55.4 | -38.2 |
| GGCAGGGGAAACCTTGCC ((((.((....)).)))) | 55.3 | -49.2 |
| GGCAGTCGAAAGACAGCC (((.(((....))).))) | 61.8 | -38.9 |
| GGCAGTGCGAAAGCAGCC (((..(((....)))))) | 53 | -19.7 |
| GGCAGTGGAAACACCACC ((..(((....)))..)) | 29.5 | -13.2 |
| GGCAGTGGAAACACTGTC (.(((((....))))).) | 54.1 | -30.2 |
| GGCAGTGGAAACGCTGCC (((((.(....).))))) | 62.7 | -42.3 |
| GGCAGTGGAAACGCTGTC (.(((.(....).))).) | 44.5 | -23.4 |
| GGCATACGAAAGTAGCC (((.(((....)))))) | 52.7 | -24.4 |
| GGCATAGAAATATGCC ((((((....)))))) | 55.4 | -42.2 |
| GGCATAGGAAACTATACC ((.((((....)))).)) | 31.2 | -18.6 |
| GGCATCCGAAAGGACGCC (((.(((....))).))) | 57.2 | -48.8 |
| GGCATCCGAAAGGAGGCC (((.(((....))).))) | 69.3 | -38.2 |
| GGCATCGAAAGATAGCC ((((((....))).))) | 51.9 | -25.6 |
| GGCATCGAAAGATCTGCC ((((((....)))..))) | 39.6 | -24.9 |
| GGCATCGAAAGATGGGCC ((((((....)))..))) | 46.8 | -19.2 |
| GGCATCGAAAGATTGCC ((((((....))).))) | 52.7 | -31.1 |
| GGCATCGAAAGATTTGCC ((((((....)))..))) | 40.7 | -29.2 |
